A selection: hits, their analogues and other compounds. The true share with any hit is near 2.9%.
KLK7 zymogen act: activates the human kallikrein-7 zymogen. 370,000 compounds, 0.9% hits. purified proKLK7, EDANS-DABCYL substrate fluorescence; 100% is mature enzyme control, 0% vehicle. activation, % at 7 µM;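 active means activation above the mean of all tested compounds plus 3 SD, computed per campaign excluding outliers beyond control limits, cut at about 13% in these data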
RanGTP-Impb inh: inhibitors of RanGTP-importin-beta interaction, primary screen, biochemical, FRET, CFP-Ran, YFP-importin-beta, homogeneous | 300,000 compounds, 1.1% hits | inhibition, % (test concentration not listed) | cell-free CFP-Ran/YFP-importin-beta FRET ratio;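 active means more than half of the replicate wells show a fall in the fluorescence ratio signal beyond about 16%, limit read from the data, passing the limit was not always enough; inconclusive means exactly half of the replicate wells pass the set limit; inactive means fewer than half of replicates pass the limit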;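 further: 0% = DMSO wells and 100% = Ran loaded with GDP instead of GTP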
AI-2 QS mod: modulators of Vibrio harveyi AI-2 quorum sensing system | 300,000 compounds, 0.4% hits | Vibrio harveyi JMH597 AI-2 luminescence/OD600 ratio, 9 h; stronger effect = lower value; strain lacks LuxN and CqsS sensors; 0 = neutral-control median | activity change, % at 7.5 µM; in the data active means activity change below about -75%, passing the limit was not always enough; inconclusive means no clear call, values can overlap the other calls;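 further: luminescence divided by OD600 gain over 9 h not by final OD600 alone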
Wee1 stabilizer: inhibitors of human Wee1 degradation; HeLa Luc-Wee1K328M stability, luciferase luminescence; 100% = proteasome inhibitor MG132 effect; reporter increase, % at 5 µM; 220,000 compounds, 1.2% hits; AID 1321;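 active means activation above the mean of all tested compounds plus 3 SD, set per screening run, cut at about 8.8% in these data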;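 further: cells exposed to compound for 20 h before luminescence read; 0% = DMSO alone and 100% = MG132 at 30 µM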
Runt-SMMHC FRET: blocks binding of human RUNX1 Runt domain to CBFb-SMMHC. Q01196+Q13951. Cerulean-Runt/Venus-CBFb-SMMHC FRET ratio 530/480, 1 h. inhibition, % at 20 µM. 220,000 compounds, 0.74% hits;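 active means mean inhibition across duplicate retests at 20 µM reaching about 50%, limit read from the data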;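 further: 0% = DMSO wells and 100% = wells with excess untagged CBFb-SMMHC; inhibitors lower the FRET ratio by blocking Runt binding to CBFb-SMMHC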
Target sequence (Q01196 whole entry, looked up, the tested form may be a part): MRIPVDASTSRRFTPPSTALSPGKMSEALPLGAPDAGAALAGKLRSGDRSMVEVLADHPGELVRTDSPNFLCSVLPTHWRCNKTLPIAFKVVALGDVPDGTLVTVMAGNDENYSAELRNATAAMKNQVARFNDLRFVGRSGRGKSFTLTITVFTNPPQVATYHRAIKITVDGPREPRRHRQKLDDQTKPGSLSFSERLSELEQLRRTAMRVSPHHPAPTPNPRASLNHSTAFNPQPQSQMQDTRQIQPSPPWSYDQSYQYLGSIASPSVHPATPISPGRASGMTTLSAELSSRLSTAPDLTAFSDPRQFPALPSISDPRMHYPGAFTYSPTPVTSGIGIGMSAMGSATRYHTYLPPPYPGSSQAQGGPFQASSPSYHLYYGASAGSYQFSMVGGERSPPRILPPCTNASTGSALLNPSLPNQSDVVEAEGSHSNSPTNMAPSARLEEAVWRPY
Target sequence (Q13951 whole entry, looked up, the tested form may be a part): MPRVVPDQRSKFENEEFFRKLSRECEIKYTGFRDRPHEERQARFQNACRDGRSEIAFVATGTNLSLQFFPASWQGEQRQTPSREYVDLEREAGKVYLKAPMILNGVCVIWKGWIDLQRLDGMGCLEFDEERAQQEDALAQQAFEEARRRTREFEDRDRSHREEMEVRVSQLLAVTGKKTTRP
Runt-CBFb FRET: inhibitors of human RUNX1 Runt domain binding to CBFb; Q01196+Q13951; Cerulean-Runt/Venus-CBFb FRET ratio 530/480, 1 h; inhibition, % at 20 µM; 220,000 compounds, 0.46% hits; AID 1496;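 active means inhibition over about 50% at 20 µM in the single-dose screen, limit read from the data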;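 further: 0% = DMSO wells and 100% = excess unlabeled CBFb competitor control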
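Measured by: fluorescence energy transfer, 422 nm excitation, 530/480 nm emission; test system: Cerulean-tagged RUNX1 Runt domain (FRET donor) fusion protein; buffer or medium: Tris pH 7.5 buffer with BSA; compound: one dose, 20 µM compound, 1% DMSO; times: two 1 h room-temperature incubations shielded from light; benchmarks: unlabeled CBFb 5 µM, positive control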
proKLK7 act conf: confirmation of human kallikrein-7 zymogen activators | AID 686949 | purified proKLK7, EDANS-DABCYL substrate fluorescence; scaled: vehicle 0, mature enzyme 100 | activation, % at 7 µM | 3,200 compounds, 68% hits | shares compounds with KLK7 zymogen act;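 active means activation, as change over the incubation, above the mean of all tested compounds plus 3 SD, cut at about 13% in these data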
EDANS-DABCYL int: optically interferes with EDANS-DABCYL signal, flagging KLK7 hits. activation, % at 7 µM. EDANS-DABCYL substrate fluorescence interference, no enzyme, 4 h; solvent 0%, active enzyme control 100%. AID 686952. 3,200 compounds, 80% hits. shares compounds with KLK7 zymogen act;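 active means activation above the all-compound mean plus 3 SD, ignoring values outside control-based bounds, cut at about 4.8% in these data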;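 further: value is the 4 h activation minus the activation read at time zero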
K7 EDANS ctr: counter-screen for kallikrein-7 activators: EDANS-DABCYL interference, dose response; shares compounds with KLK7 zymogen act; EDANS-DABCYL peptide fluorescence interference, no enzyme; EC50, µM; 250 compounds, 20% hits; AID 720493;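 active means compounds that raise the fluorescence signal in this interference counterscreen, with EC50 at or below 10 µM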;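 further: intact quenched peptide substrate alone read at 355 nm excitation and 520 nm emission; signal is fluorescence gain from T0 to T4 after four hours at room temperature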
Numbers without * were called inactive; i = inactive; ? = inconclusive; / = not tested or not shown.

SMILES	KLK7 zymogen act	RanGTP-Impb inh	AI-2 QS mod	Wee1 stabilizer	Runt-SMMHC FRET	Runt-CBFb FRET	proKLK7 act conf	EDANS-DABCYL int	others
CSc1nn2c(C(F)(F)F)cc(C(F)(F)F)nc2c1C(N)=O	-0.2	-6.9	21.3	0.1	-1.3	-1.7	/	/
C=CCn1c(SCC(=O)Nc2ccccc2C)nnc1-c1ccncc1	0.7	2.9	18.9	0.8	3.3	-0.5	/	/
CCOC(=O)c1c(C)n(CCNC(C)=O)c2ccc(O)cc12	0.2	2.9	20.2	-2.7	0.5	1.5	/	/
O=C(COc1ccccc1)Nc1nnc(S(=O)(=O)N2CCCCCC2)s1	0.1	-3.5	16.1	/	/	/	/	/
COc1cccc2c1C(=O)O/C2=C/c1ccc2c(c1)OCO2	16.0*	1.4	15.7	1.6	29.3	-68.3	-237.0	-177.0
O=C(CCC(=O)c1ccccc1)Nc1ccccc1	-0.7	0.2	-64.4	/	/	/	/	/
Cc1ccc(C2C(C#N)=C(N)Oc3cc4c(cc32)OCO4)cc1 (configuration not stated)	0.2	11.9	-4.3	1.4	33.2	23.9	/	/
O=S(=O)(Nc1cccc(-c2cn3cccnc3n2)c1)c1ccc(Cl)cc1	27.8*	-5.2	20.5	0.9	4.5	-2.1	6.3	6.4*
C[C@@H]1O[C@@H](n2c3ccc(Cl)cc3c3ccc4c5cc(Cl)ccc5[nH]c4c32)[C@H](O)[C@H](O)[C@H]1O	1.0	/	/	/	/	/	/	/
CCOC(=O)C1CCN(C(=O)Cn2nc(C)n3c(cc4cc(F)ccc43)c2=O)CC1	0.6	7.1	17.1	/	/	/	/	/
CC1CCN(C(=O)COC(=O)c2ccccc2NCCO)CC1	21.4*	/	/	/	/	/	25.8*	22.4*
Cc1cccn2c(CN3CCNC(=O)CC3)c(C(=O)N(C)CCc3ccccc3)nc12	0.3	0.0	5.0	4.0	3.8	-0.6	/	/
N#CC1(C#N)C(C(N)=O)C1c1ccccc1 (configuration not stated)	0.4	?	20.3	0.4	-9.7	-1.4	/	/
CC1(C)CC(NCCN2CCN(C3=CC(=C(C#N)C#N)CC(C)(C)C3)CC2)=CC(=C(C#N)C#N)C1	-0.3	-2.2	16.1	-3.4	-26.9	-11.7	/	/
Cn1c(=O)c2[nH]c(-c3ccccc3)c(O)c2n(C)c1=O	17.3*	-255.3	3.1	-3.2	-133.7	-22.8	40.8*	39.6*
COc1ccc(-c2nnc(-c3cc4c(ccc5ccccc54)oc3=O)o2)cc1	-1.7	-5.6	26.4	-0.5	39.0	15.5	/	/
Cc1cccc(NC(=O)/C(C#N)=C/c2cn(CC(=O)NCc3ccco3)c3ccccc23)c1	-0.6	/	/	4.2	11.0	-86.6	/	/
CCCCN(CC)CCNC(=O)c1cc2c(=O)n(CC)c3ccccc3c2s1	14.0*	-3.4	8.7	/	/	/	-1.3	-3.4
C=CCN(C(=O)CCC(=O)Nc1cc(C)on1)C(C(=O)NC1CCCC1)c1ccc(OC)cc1OC (configuration not stated)	-0.3	-3.3	8.9	/	/	/	/	/
O=C1CCC(=O)N1c1nc2nc(-c3ccccc3)cc(-c3ccccc3)n2n1	30.6*	0.8	17.9	-0.9	3.0	2.2	40.3*	43.9*
CCOC(=O)N1CCC(N2CCCC(C(=O)c3ccc4cc(OC)ccc4c3)C2)CC1 (configuration not stated)	68.9*	/	18.0	1.6	3.0	-1.2	-29.5	-45.2
CN1CCCCC(NC(=O)c2cccc(F)c2)C1=O (configuration not stated)	0.0	/	/	/	/	/	/	/
CC(C)CCC(C)N=Cc1c(O)n(Cc2ccccc2)c(=O)c2ccccc12 (configuration not stated)	-0.6	4.8	13.0	0.2	0.9	0.5	/	/
Nc1cccc2c1C(=O)N(Cc1cccc(Cl)c1)C2=O	27.2*	-3.3	6.7	11.2*	92.9*	3.1	4.4	-16.8
Cc1ccc(/C=N/Nc2cccc(C(=O)O)c2)s1	0.9	0.3	48.5	-1.0	0.1	-2.5	/	/
SMILES	KLK7 zymogen act	RanGTP-Impb inh	AI-2 QS mod	Wee1 stabilizer	Runt-SMMHC FRET	Runt-CBFb FRET	proKLK7 act conf	EDANS-DABCYL int	others
O=C(NCCO)c1cccc(-c2cnc3cccnn23)c1	53.5*	/	/	/	/	/	37.7*	37.1*
COC(=O)C(C)Oc1cc(OC(C)C(=O)OC)c2c(C)c(Cl)c(=O)oc2c1 (configuration not stated)	65.2*	-0.6	-4.0	1.0	-2.2	-7.8	-39.9	29.5*
COC(=O)[C@]12C[C@H](CC(=O)NCc3ccc(C)o3)C(=O)N(Cc3ccc4c(c3)OCO4)C1=C[C@H](COCc1ccccc1)O[C@@H]2C	0.4	/	/	/	/	/	/	/
CCn1c(=O)c2cc(C(=O)NCCCOC)sc2c2ccccc21	15.4*	1.0	8.5	/	/	/	-10.5	-14.2
O=C(Nc1ccc(NC(=O)c2cccs2)cc1)c1cccs1	13.9*	-0.2	10.2	/	/	/	29.8*	21.8*	K7 EDANS ctr=>69.5
Cc1oc2c(CN3CCCC3)c(O)ccc2c(=O)c1-c1ccc(Cl)cc1	27.2*	-2.2	19.9	-2.7	0.4	-0.4	39.8*	49.6*
O=C(C(=O)N1CCC(CNC(=O)c2sc3ccccc3c2Cl)CC1)c1cccs1	0.8	/	/	/	/	/	/	/
O=Cc1c(Cl)nc2ccccn2c1=O	41.9*	-1.6	-8.1	-2.5	7.0	3.1	22.3*	20.4*
COc1cc(/C=C/C(=O)Nc2ccncc2)cc(OC)c1OC	28.5*	-1.6	13.2	-0.7	-2.4	-3.1	8.5	18.4*
OC1c2cc(Cl)cc(Cl)c2N=C2CCCN21 (configuration not stated)	15*	/	/	/	/	/	18*	11*	K7 EDANS ctr=i
CCCCn1c(=O)nc2n(-c3ccccc3)c3ccccc3cc-2c1=O	14.8*	142.3*	24.6	-1.8	60.4*	10.4	15.8*	24.0*
CC(=O)Nc1cccc(-c2nc3ccc(NC(C)=O)cc3s2)c1	26.2*	-1.3	16.8	-1.4	3.4	-2.0	21.8*	20.9*
CC[C@H](C)/C=C(C)/C=C/c1cc2c(cn1)C(=O)[C@@](C)(OC(C)=O)C(O)=C2Cl	85.7*	/	/	/	/	/	108.0*	123.4*
Cc1ccc(C)c(-n2c3nc(=O)n(C)c(=O)c-3cc3ccccc32)c1	27.6*	133.3*	-7.4	1.5	81.0*	12.9	14.5*	22.6*
COc1ccc(NC(=S)Nc2ccc3c(c2)c(=O)n(C)n3-c2ccccc2)cc1	42.2*	/	/	/	/	/	36.2*	48.2*
Cc1cccc(-n2c(SCC(=O)N3CCCC3)nc3n[nH]c(C)c3c2=N)c1	29.5*	/	10.6	5.5	2.0	-4.4	69.9*	42.6*	K7 EDANS ctr=i
O=C1CC(C(=O)O)c2ccccc2N1 (configuration not stated)	0.7	-1.5	6.6	-1.7	-4.2	0.1	/	/
C=C(C)Cn1c2ccc(NC(=O)NCCc3ccccc3)cc2c(=O)n1C	27.4*	/	/	/	/	/	8.5	19.6*
Cc1ccc(-n2[nH]c(C)c(C=Nc3ccc(S(=O)(=O)Nc4nccs4)cc3)c2=O)cc1C	-0.5	-0.4	9.1	-1.5	-2.0	-8.0	/	/

Screens from PubChem BioAssay.
